Activity calls are given as the source filed them. The rule behind the calls is not given here. Where only a bound is given, the exact number is not on record here.

The results in this text go back to ChEMBL document CHEMBL3621102, “Structure-activity study of quinazoline derivatives leading to the discovery of potent EGFR-T790M inhibitors” (Eur J Med Chem, 2015).

Data set [1] deals with NCI-H1975. The data set is described as follows: Antitumor activity against human NCI-H1975 cells xenografted in BALB/c mouse assessed as tumor growth inhibition at 20 mg/kg po, qd for 21 days relative to control. It is filed as functional. The essentials: (§1)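 Athymic mice received 2 × 10⁶ tumour cells subcutaneously in the right flank. At 100–300 mm³ they were randomised to control and treatment groups (n = 6); controls received vehicle alone. Tumour volume = length × width²/2 and RTV = Vt/V0.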
Background: Xenograft models place foreign cells or tissue in a host animal.

Data set [2] deals with Mus musculus. Nature of the data set: Toxicity in human NCI-H1975 cells xenografted BALB/c mouse assessed as body weight changes at 20 mg/kg po, qd for 21 days relative to control. It is filed as organism-based. Particulars: in vivo, 504 h. The gist of the method:
(§2)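 Athymic mice bearing subcutaneous right-flank xenografts (2 × 10⁶ cells, dosed at 100–300 mm³; n = 6 per group; vehicle controls). Health was observed daily and body weight measured on indicated days. Body weight change (%) = (Wt/W0 − 1) × 100 against predosing weight, given as group mean ± SEM.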

For data set [3], the system named is Mus musculus. Nature of the data set: Toxicity in human NCI-H1975 cells xenografted BALB/c mouse assessed as mouse mortality at 30 mg/kg po, qd for 21 days measured on day 10 relative to control. The settings on record: in vivo, 504 h. Type of data set: organism-based. The gist of the method: (§3)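 Athymic mice received 2 × 10⁶ NCI-H1975 cells subcutaneously in the right flank. When tumours reached 100–300 mm³, mice were randomised into control and treatment groups (n = 6 per group), and controls got vehicle alone. Health was checked daily, and body weight and tumour size were measured on set days during treatment.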

Data set [4] concerns the target Epidermal growth factor receptor (Homo sapiens, UniProt P00533). Nature of the data set: Inhibition of EGFR (unknown origin) by ELISA method. (ELISA stands for enzyme-linked immunosorbent assay.)
In data set [5] the test system is NCI-H1975. Nature of the data set: Antiproliferative activity against human NCI-H1975 cells assessed as growth inhibition. Type of data set: functional. The gist of the method: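 NCI-H1975 cells were grown in RPMI with 1 mM sodium pyruvate, 10% FBS and 1% penicillin-streptomycin, under humidified 5% CO₂ at 37 °C. Growth inhibition was read as GI₅₀.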
Data set [6] has as its system Mus musculus. The data set is described as follows: Toxicity in NCI-H1975 xenografted BALB/c mouse assessed as body weight loss at 20 mg/kg po, qd for 21 days. It is filed as organism-based. Particulars: in vivo, 504 h. The gist of the method:
as §2

A short description of data set [7]: Toxicity in NCI-H1975 xenografted BALB/c mouse assessed as induction of mouse mortality at 20 mg/kg po, qd for 7 days. Type of data set: organism-based. Particulars: in vivo. The gist of the method: as §3
Data set [8] has as its system NCI-H1975. The data set is described as follows: Antitumor activity against human NCI-H1975 cells xenografted in BALB/c mouse assessed as tumor growth inhibition at 10 mg/kg po, qd for 21 days. It is filed as functional, organism-based. The gist of the method:
as §1

For data set [9], the system named is Mus musculus. Nature of the data set: Toxicity in NCI-H1975 xenografted BALB/c mouse assessed as body weight change at 10 mg/kg po, qd for 21 days. Type of data set: organism-based. The settings on record: in vivo, 504 h. The gist of the method: as §2
In data set [10] the test system is Mus musculus. The data set is described as follows: Toxicity in NCI-H1975 xenografted BALB/c mouse assessed as skin toxicity at 10 mg/kg po, qd for 21 days. It is filed as organism-based. Particulars: in vivo, 504 h. The gist of the method:
as §2

The test system of data set [11] is Mus musculus. The data set is described as follows: Toxicity in NCI-H1975 xenografted BALB/c mouse assessed as body weight change at 20 mg/kg po, qd for 21 days. Particulars: in vivo, 504 h. It is filed as organism-based. The gist of the method: as §2
The subject of data set [12] is A-431. The data set is described as follows: Antitumor activity against human A431 cells xenografted in BALB/c mouse assessed as tumor growth inhibition at 5 mg/kg po, qd for 18 days. Type of data set: functional, organism-based. The essentials: as §1
A further data set concerns HCC827. Nature of the data set: Antitumor activity against human HCC827 cells xenografted in BALB/c mouse assessed as tumor growth inhibition at 5 mg/kg po, qd for 12 days. Type of data set: functional, organism-based. The gist of the method: as §1
Data set [13] deals with A-431. The data set is described as follows: Antitumor activity against human A431 cells xenografted in BALB/c mouse assessed as tumor growth inhibition at 10 mg/kg po, qd for 18 days. Type of data set: functional, organism-based. The essentials:
as §1

Data set [14] deals with Mus musculus. The data set is described as follows: Toxicity in human A431 cells xenografted BALB/c mouse assessed as body weight loss at 5 and 10 mg/kg po, qd for 18 days. It is filed as organism-based, A-431. Particulars: in vivo, 432 h. The gist of the method:
as §2

Data set [15] can be described thus: AUC (0 to 24 hrs) in Sprague-Dawley rat at 1 mg/kg, iv by LC/MS/MS method. Type of data set: ADME, organism-based. The arrangement: time < 24 hr, dose 1 mg/kg, route intravenous. Particulars: in vivo. The gist of the method: (§4)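 Male Sprague-Dawley rats (n = 3) dosed once at 1 mg/kg iv via tail vein, or once at 5 mg/kg by oral gavage, using the same formulation. Serial blood samples were taken over 24 h. Plasma levels were measured by LC/MS/MS (C18 column, 10 mM ammonium formate-0.1% formic acid water/methanol 10/90, ESI positive). Parameters were derived by noncompartmental analysis.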

Data set [16] in a line: AUC (0 to infinity) in Sprague-Dawley rat at 1 mg/kg, iv by LC/MS/MS method. The settings on record: in vivo. It is filed as ADME, organism-based. The arrangement: dose 1 mg/kg, time infinity, route intravenous. The essentials: as §4
Data set [17] is described as follows: Mean residence time in Sprague-Dawley rat at 1 mg/kg, iv incubated for 24 hrs by LC/MS/MS method. It is filed as ADME, organism-based. Particulars: in vivo. The gist of the method:
as §4

Data set [18] can be described thus: Elimination half-life in Sprague-Dawley rat at 1 mg/kg, iv incubated for 24 hrs by LC/MS/MS method. The settings on record: in vivo, read-out: beta t1/2 (converted). Type of data set: ADME, organism-based. The gist of the method:
as §4

Data set [19] is described as follows: Clearance in Sprague-Dawley rat at 1 mg/kg, iv incubated for 24 hrs by LC/MS/MS method. It is filed as ADME, organism-based. The settings on record: in vivo. The gist of the method:
as §4

Data set [20] in a line: Apparent volume of distribution in Sprague-Dawley rat at 1 mg/kg, iv incubated for 24 hrs by LC/MS/MS method. Type of data set: ADME, organism-based. The settings on record: in vivo, read-out: Vd(app). The essentials:
as §4

Data set [21] can be described thus: Bioavailability in Sprague-Dawley rat at 1 mg/kg, iv incubated for 24 hrs by LC/MS/MS method. Type of data set: ADME, organism-based. Particulars: in vivo. The essentials: as §4
For data set [22], the system named is Mus musculus. The data set is described as follows: Toxicity in human HCC827 cells xenografted BALB/c mouse assessed as body weight loss at 5 mg/kg po, qd for 12 days. Particulars: in vivo, 288 h. Type of data set: organism-based. The gist of the method: as §2
The subject of data set [23] is Mus musculus. The data set is described as follows: Toxicity in human A431 cells xenografted BALB/c mouse assessed as induction of exfoliative skin disorders at 5 and 10 mg/kg po, qd for 18 days. It is filed as organism-based, A-431. The settings on record: in vivo, 432 h. The essentials:
as §2

Data set [24] concerns Mus musculus. Nature of the data set: Toxicity in human A431 cells xenografted BALB/c mouse assessed as induction of eye diseases at 5 and 10 mg/kg po, qd for 18 days. It is filed as organism-based, A-431. Particulars: in vivo, 432 h. The gist of the method: as §2
Data set [25] has as its system Mus musculus. Nature of the data set: Toxicity in human HCC827 cells xenografted BALB/c mouse assessed as induction of eye disease at 5 mg/kg po, qd for 12 days. Type of data set: organism-based. The settings on record: in vivo, 288 h. The gist of the method:
as §2

Data set [26] has as its system Mus musculus. The data set is described as follows: Toxicity in human HCC827 cells xenografted BALB/c mouse assessed as induction of exfoliative skin disorders at 5 mg/kg po, qd for 12 days. Type of data set: organism-based. The settings on record: in vivo, 288 h. The essentials: as §2

Sequence of Epidermal growth factor receptor (P00533 whole entry): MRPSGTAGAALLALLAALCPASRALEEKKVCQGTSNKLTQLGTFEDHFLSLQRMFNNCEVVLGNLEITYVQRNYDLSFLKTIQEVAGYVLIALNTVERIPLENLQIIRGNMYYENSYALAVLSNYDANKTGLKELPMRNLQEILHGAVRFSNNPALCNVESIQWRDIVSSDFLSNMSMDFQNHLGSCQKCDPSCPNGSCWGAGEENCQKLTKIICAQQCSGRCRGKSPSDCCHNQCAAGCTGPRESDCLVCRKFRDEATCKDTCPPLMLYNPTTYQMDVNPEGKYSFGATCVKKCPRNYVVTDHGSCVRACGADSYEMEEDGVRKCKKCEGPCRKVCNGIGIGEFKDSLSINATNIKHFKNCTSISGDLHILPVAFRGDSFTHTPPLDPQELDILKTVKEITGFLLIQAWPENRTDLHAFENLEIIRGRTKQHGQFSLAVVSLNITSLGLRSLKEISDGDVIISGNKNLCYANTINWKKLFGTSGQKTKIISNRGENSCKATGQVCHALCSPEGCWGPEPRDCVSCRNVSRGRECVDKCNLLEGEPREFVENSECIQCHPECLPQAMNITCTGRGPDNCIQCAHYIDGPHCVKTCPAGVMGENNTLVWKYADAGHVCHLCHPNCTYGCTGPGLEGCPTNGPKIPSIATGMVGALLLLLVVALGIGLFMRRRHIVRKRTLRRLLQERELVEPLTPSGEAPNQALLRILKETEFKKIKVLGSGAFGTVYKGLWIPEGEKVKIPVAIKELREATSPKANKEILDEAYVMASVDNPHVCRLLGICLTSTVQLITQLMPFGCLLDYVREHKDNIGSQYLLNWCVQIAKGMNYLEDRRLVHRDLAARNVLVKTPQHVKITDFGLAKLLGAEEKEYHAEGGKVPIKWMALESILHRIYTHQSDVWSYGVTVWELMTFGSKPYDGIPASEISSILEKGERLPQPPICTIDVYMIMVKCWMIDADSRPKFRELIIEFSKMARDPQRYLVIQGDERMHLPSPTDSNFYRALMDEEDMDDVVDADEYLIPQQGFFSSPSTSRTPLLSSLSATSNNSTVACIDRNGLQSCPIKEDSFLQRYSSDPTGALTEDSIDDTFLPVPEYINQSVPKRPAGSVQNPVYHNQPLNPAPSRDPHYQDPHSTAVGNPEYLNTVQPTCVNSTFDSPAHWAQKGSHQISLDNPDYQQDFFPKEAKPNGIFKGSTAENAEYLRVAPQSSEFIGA

As for `CN(C)C/C=C/C(=O)Nc1cc2c(Nc3ccc(F)c(Cl)c3)ncnc2cc1O[C@H]1CCOC1.O=C(O)/C=C\C(=O)O.O=C(O)/C=C\C(=O)O` [AFATINIB DIMALEATE], the inhibition in vivo at 20 mg/kg with NCI-H1975 [1] (504 h, read-out: TGI) is below 50%. Further, the Activity result with Mus musculus [2] was “Non-toxic”; in the data set with Mus musculus [3] it was “Toxic”.
Compound `C#Cc1cccc(Nc2ncnc3cc(OCC)c(NC(=O)/C=C/CN(C)C4CC4)cc23)c1` yielded an IC50 in [4] of 2.4 nM. Moreover, the concentration for 50% growth inhibition (GI50) with NCI-H1975 [5] amounted to 41 nM. The TGI entry with NCI-H1975 [1] is “Active”. The Activity result in the data set with Mus musculus [6] is given as “Toxic”. Besides, in data set [7], the mortality at 168 h is above 50%.
`C#Cc1cccc(Nc2ncnc3cc(OC)c(NC(=O)/C=C/CNC4CC4)cc23)c1` yielded a half-maximal inhibitory concentration (IC50) in data set [4] of 7.9 nM. Further, in the data set with NCI-H1975 [5], the GI50 is 18.9 nM. Besides, the TGI entry with NCI-H1975 [8] was “Active”. The Activity result in the data set on Mus musculus [9] was “Non-toxic”; with Mus musculus [10], “Toxic”.
In data set [4], `C#Cc1cccc(Nc2ncnc3cc(O[C@H]4CCOC4)c(NC(=O)/C=C/CNC4CC4)cc23)c1` returned an IC50 of 5.6 nM. For the same compound, the GI50 in the data set on NCI-H1975 [5] was found to be 16.1 nM. For the same compound, the TGI entry in the data set with NCI-H1975 [1], with HCC827 and in the data set on A-431 [13] was “Active” in each case. Also, the Activity result in the data set on Mus musculus [11], in the data set on Mus musculus [14], in the data set on Mus musculus [22], with Mus musculus [23], with Mus musculus [24] and with Mus musculus [25] was “Non-toxic” in each case. For the same compound, the Activity entry with Mus musculus [26] is on record as “Non-toxic”. The TGI result in the data set on A-431 [12] was “inactive”. The AUC(0-t) at 24 h in data set [15] amounted to 471 ng·h/mL. For the same compound, in [16], the AUC(0-inf) was 480 ng·h/mL. This compound also came in with an MRT in [17] of 1.7 h. The half-life in data set [18] is 2.3 h. The compound further gave a clearance in data set [19] of 50 mL/min/kg. Further, the Vd in data set [20] was found to be 2.2 L/kg. This compound had a bioavailability in data set [21] of 37.9%.

What is called IC50 is the concentration that gives 50% inhibition. A high value points to a need for much substance. In general, GI50 refers to the concentration at which growth is held to half of that of the control. By mortality is commonly meant the share of the test organisms that died. The term AUC(0-t) denotes exposure summed from dosing to a finite time, without extrapolation to infinity. Broadly, the AUC(0-inf) is the area under the concentration-time curve extrapolated to infinity. Low values mean less exposure, high ones more exposure. In general, MRT refers to the average time that molecules of a dose stay in the body. For orientation: clearance means the rate of elimination divided by the concentration. As usually defined, the bioavailability is the share of a dose that reaches the circulation, judged against a reference dose that is usually intravenous. Lower therefore signals poor availability.
